{"source": "ChEMBL document CHEMBL3091371", "about": "“Cytotoxic and antibacterial marfuraquinocins from the deep South China Sea-derived Streptomyces niveus SCSIO 3406” (J Nat Prod, 2013)", "key": {"[1]": {"system": "Staphylococcus epidermidis", "test": "Antibacterial activity against methicillin-resistant Staphylococcus epidermidis clinical isolate shhs-E1 by broth microdilution method", "type": "functional", "in_short": "(§1)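 Broth microdilution; MIC read as the lowest concentration giving complete growth inhibition in microdilution wells by unaided eye. Clinical isolates from Shanghai Huashan Hospital. Ampicillin and kanamycin as antibacterial controls. Results in μg/mL.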"}, "Staphylococcus aureus [2]": {"system": "Staphylococcus aureus", "test": "Antibacterial activity against methicillin-resistant Staphylococcus aureus clinical isolate shhs-A1 by broth microdilution method", "type": "functional", "in_short": "as §1"}, "Micrococcus luteus": {"system": "Micrococcus luteus", "test": "Antibacterial activity against Micrococcus luteus by broth microdilution method", "type": "functional"}, "[3]": {"test": "Antibacterial activity against Aeromonas hydrophila ATCC 7966 by broth microdilution method", "type": "functional, Aeromonas hydrophila subsp. hydrophila ATCC 7966"}, "Acinetobacter baumannii": {"system": "Acinetobacter baumannii", "test": "Antibacterial activity against Acinetobacter baumannii ATCC 19606 by broth microdilution method", "type": "functional"}, "Staphylococcus aureus [4]": {"system": "Staphylococcus aureus", "test": "Antibacterial activity against Staphylococcus aureus ATCC 29213 by broth microdilution method", "type": "functional"}, "Escherichia coli": {"system": "Escherichia coli", "test": "Antibacterial activity against Escherichia coli ATCC 25922 by broth microdilution method", "type": "functional"}, "HepG2": {"system": "HepG2", "test": "Cytotoxicity against human HepG2 cells after 72 hrs by SRB assay", "type": "functional, cell-based", "details": "HepG2, 72 h", "in_short": "(§2)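 Human tumour lines are tested by sulforhodamine B (SRB) staining. Cisplatin (DDP) is the positive control. IC50 is reported in μM as mean ± deviation.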"}, "NCI-H460": {"system": "NCI-H460", "test": "Cytotoxicity against human NCI-H460 cells after 72 hrs by SRB assay", "type": "functional, cell-based", "details": "NCI-H460, 72 h", "in_short": "as §2"}, "MCF7": {"system": "MCF7", "test": "Cytotoxicity against human MCF7 cells after 72 hrs by SRB assay", "type": "functional, cell-based", "details": "MCF7, 72 h", "in_short": "as §2"}, "SF-268": {"system": "SF-268", "test": "Cytotoxicity against human SF268 cells after 72 hrs by SRB assay", "type": "functional, cell-based", "details": "SF-268, 72 h", "in_short": "as §2"}}, "data": [{"smiles": "CC1(C)S[C@@H]2[C@H](NC(=O)[C@H](N)c3ccccc3)C(=O)N2[C@H]1C(=O)O", "note": "[AMPICILLIN]", "values": [{"measurement": "MIC", "setting": "[1]", "value": 2, "unit": "µg/mL"}, {"measurement": "MIC", "setting": "Staphylococcus aureus [2]", "value": "> 128", "unit": "µg/mL"}, {"measurement": "MIC", "setting": "Micrococcus luteus", "value": 2, "unit": "µg/mL"}, {"measurement": "MIC", "setting": "[3]", "value": 128, "unit": "µg/mL"}, {"measurement": "MIC", "setting": "Acinetobacter baumannii", "value": "> 128", "unit": "µg/mL"}, {"measurement": "MIC", "setting": "Staphylococcus aureus [4]", "value": 0.5, "unit": "µg/mL"}]}, {"smiles": "C=C1CCCC(C)(C)C1CC[C@]1(C)c2c(O)cc3c(c2O[C@@H]1C)C(=O)C=C(OC)C3=O", "note": "(some centres undefined)", "values": [{"measurement": "MIC", "setting": "[1]", "value": 32, "unit": "µg/mL"}, {"measurement": "MIC", "setting": "Staphylococcus aureus [2]", "value": "> 128", "unit": "µg/mL"}, {"measurement": "MIC", "setting": "Micrococcus luteus", "value": "> 128", "unit": "µg/mL"}, {"measurement": "MIC", "setting": "[3]", "value": 128, "unit": "µg/mL"}, {"measurement": "MIC", "setting": "Acinetobacter baumannii", "value": "> 128", "unit": "µg/mL"}, {"measurement": "MIC", "setting": "Staphylococcus aureus [4]", "value": 64, "unit": "µg/mL"}, {"measurement": "MIC", "setting": "Escherichia coli", "value": 128, "unit": "µg/mL"}, {"measurement": "IC50", "setting": "HepG2", "value": 18.5, "unit": "µM"}, {"measurement": "IC50", "setting": "NCI-H460", "value": 18.8, "unit": "µM"}, {"measurement": "IC50", "setting": "MCF7", "value": 18.7, "unit": "µM"}, {"measurement": "IC50", "setting": "SF-268", "value": 27.9, "unit": "µM"}]}, {"smiles": "NC[C@H]1O[C@H](O[C@H]2[C@H](O)[C@@H](O[C@H]3O[C@H](CO)[C@@H](O)[C@H](N)[C@H]3O)[C@H](N)C[C@@H]2N)[C@H](O)[C@@H](O)[C@@H]1O", "note": "[KANAMYCIN]", "values": [{"measurement": "MIC", "setting": "[1]", "value": 128, "unit": "µg/mL"}, {"measurement": "MIC", "setting": "Staphylococcus aureus [2]", "value": 0.5, "unit": "µg/mL"}, {"measurement": "MIC", "setting": "Micrococcus luteus", "value": 0.5, "unit": "µg/mL"}, {"measurement": "MIC", "setting": "[3]", "value": 0.5, "unit": "µg/mL"}, {"measurement": "MIC", "setting": "Acinetobacter baumannii", "value": 4, "unit": "µg/mL"}, {"measurement": "MIC", "setting": "Staphylococcus aureus [4]", "value": 0.5, "unit": "µg/mL"}, {"measurement": "MIC", "setting": "Escherichia coli", "value": 0.5, "unit": "µg/mL"}]}, {"smiles": "CC(C)=CCC/C(C)=C/COc1cccc2nc3c(O)cccc3nc12", "values": [{"measurement": "MIC", "setting": "[1]", "value": 128, "unit": "µg/mL"}, {"measurement": "MIC", "setting": "Staphylococcus aureus [2]", "value": "> 128", "unit": "µg/mL"}, {"measurement": "MIC", "setting": "Micrococcus luteus", "value": "> 128", "unit": "µg/mL"}, {"measurement": "MIC", "setting": "[3]", "value": 64, "unit": "µg/mL"}, {"measurement": "MIC", "setting": "Acinetobacter baumannii", "value": "> 128", "unit": "µg/mL"}, {"measurement": "MIC", "setting": "Staphylococcus aureus [4]", "value": 128, "unit": "µg/mL"}, {"measurement": "MIC", "setting": "Escherichia coli", "value": 128, "unit": "µg/mL"}, {"measurement": "IC50", "setting": "HepG2", "value": 22.3, "unit": "µM"}, {"measurement": "IC50", "setting": "NCI-H460", "value": 68.9, "unit": "µM"}, {"measurement": "IC50", "setting": "MCF7", "value": 16.8, "unit": "µM"}, {"measurement": "IC50", "setting": "SF-268", "value": 10.2, "unit": "µM"}]}, {"smiles": "C=C1CCCC(C)(C)C1CC[C@@]1(C)c2c(O)cc3c(c2O[C@@H]1C)C(=O)C=C(OC)C3=O", "note": "(some centres undefined)", "values": [{"measurement": "MIC", "setting": "[1]", "value": 64, "unit": "µg/mL"}, {"measurement": "MIC", "setting": "Staphylococcus aureus [2]", "value": "> 128", "unit": "µg/mL"}, {"measurement": "MIC", "setting": "Micrococcus luteus", "value": "> 128", "unit": "µg/mL"}, {"measurement": "MIC", "setting": "[3]", "value": 128, "unit": "µg/mL"}, {"measurement": "MIC", "setting": "Acinetobacter baumannii", "value": "> 128", "unit": "µg/mL"}, {"measurement": "MIC", "setting": "Staphylococcus aureus [4]", "value": 8, "unit": "µg/mL"}, {"measurement": "MIC", "setting": "Escherichia coli", "value": 128, "unit": "µg/mL"}, {"measurement": "IC50", "setting": "HepG2", "value": 17.5, "unit": "µM"}, {"measurement": "IC50", "setting": "NCI-H460", "value": 3.7, "unit": "µM"}, {"measurement": "IC50", "setting": "MCF7", "value": 12.9, "unit": "µM"}, {"measurement": "IC50", "setting": "SF-268", "value": 26.7, "unit": "µM"}]}, {"smiles": "C=C1CCCC(C)(C)C1CC[C@]1(C)c2c(O)cc3c(c2O[C@@H]1CO)C(=O)C=C(OC)C3=O", "note": "(some centres undefined)", "values": [{"measurement": "MIC", "setting": "[1]", "value": 8, "unit": "µg/mL"}, {"measurement": "MIC", "setting": "Staphylococcus aureus [2]", "value": "> 128", "unit": "µg/mL"}, {"measurement": "MIC", "setting": "Micrococcus luteus", "value": "> 128", "unit": "µg/mL"}, {"measurement": "MIC", "setting": "[3]", "value": 128, "unit": "µg/mL"}, {"measurement": "MIC", "setting": "Acinetobacter baumannii", "value": "> 128", "unit": "µg/mL"}, {"measurement": "MIC", "setting": "Staphylococcus aureus [4]", "value": 8, "unit": "µg/mL"}, {"measurement": "MIC", "setting": "Escherichia coli", "value": 128, "unit": "µg/mL"}, {"measurement": "IC50", "setting": "HepG2", "value": 15.5, "unit": "µM"}, {"measurement": "IC50", "setting": "NCI-H460", "value": 8.8, "unit": "µM"}, {"measurement": "IC50", "setting": "MCF7", "value": 14.8, "unit": "µM"}, {"measurement": "IC50", "setting": "SF-268", "value": 18.3, "unit": "µM"}]}, {"smiles": "COc1cccc2nc3c(OC/C=C(\\C)CCC=C(C)C)cccc3nc12", "values": [{"measurement": "MIC", "setting": "[1]", "value": 128, "unit": "µg/mL"}, {"measurement": "MIC", "setting": "Staphylococcus aureus [2]", "value": "> 128", "unit": "µg/mL"}, {"measurement": "MIC", "setting": "Micrococcus luteus", "value": "> 128", "unit": "µg/mL"}, {"measurement": "MIC", "setting": "[3]", "value": 128, "unit": "µg/mL"}, {"measurement": "MIC", "setting": "Acinetobacter baumannii", "value": "> 128", "unit": "µg/mL"}, {"measurement": "MIC", "setting": "Staphylococcus aureus [4]", "value": 128, "unit": "µg/mL"}, {"measurement": "MIC", "setting": "Escherichia coli", "value": 128, "unit": "µg/mL"}, {"measurement": "IC50", "setting": "HepG2", "value": 52.7, "unit": "µM"}, {"measurement": "IC50", "setting": "NCI-H460", "value": "> 100", "unit": "µM"}, {"measurement": "IC50", "setting": "MCF7", "value": 21.9, "unit": "µM"}, {"measurement": "IC50", "setting": "SF-268", "value": 30.4, "unit": "µM"}]}, {"smiles": "C=C1CCCC(C)(C)C1CC[C@@]1(C)c2c(O)cc3c(c2O[C@@H]1CO)C(=O)C=C(OC)C3=O", "note": "(some centres undefined)", "values": [{"measurement": "MIC", "setting": "[1]", "value": 8, "unit": "µg/mL"}, {"measurement": "MIC", "setting": "Staphylococcus aureus [2]", "value": "> 128", "unit": "µg/mL"}, {"measurement": "MIC", "setting": "Micrococcus luteus", "value": "> 128", "unit": "µg/mL"}, {"measurement": "MIC", "setting": "[3]", "value": 128, "unit": "µg/mL"}, {"measurement": "MIC", "setting": "Acinetobacter baumannii", "value": "> 128", "unit": "µg/mL"}, {"measurement": "MIC", "setting": "Staphylococcus aureus [4]", "value": 8, "unit": "µg/mL"}, {"measurement": "MIC", "setting": "Escherichia coli", "value": 128, "unit": "µg/mL"}, {"measurement": "IC50", "setting": "HepG2", "value": 11.9, "unit": "µM"}, {"measurement": "IC50", "setting": "NCI-H460", "value": 4.4, "unit": "µM"}, {"measurement": "IC50", "setting": "MCF7", "value": 18.9, "unit": "µM"}, {"measurement": "IC50", "setting": "SF-268", "value": 17.9, "unit": "µM"}]}]}
